Data as given in article PMC3059893 (Biochemistry, 2011).
Residue numbers refer to the chain shown, from its start. Peptide text beside a SMILES is read from it. * marks the point of attachment. Dansyl = CN(C)c1cccc2c(S(=O)(=O)*)cccc12

Tests used:
[1] = target: Tiam1 PDZ L911M/K912E (Mus musculus, UniProt Q60610, L911M/K912E, species not given); experiment: Fluorescence anisotropy binding and double-mutant cycle, Tiam1 PDZ mutant; conditions: Tiam1 PDZ L911M/K912E
Method in brief: (§1)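 Wild-type, single- and double-mutant Tiam1 PDZ (E. coli-expressed, tag-cleaved) were each titrated into 1 μM dansylated peptide at 25 °C. Anisotropy read at ex 340/em 550 nm; Kd from hyperbolic fit, ≥3 independent runs. ΔG = RT ln Kd at 298.15 K. Coupling energy ΔΔΔGint = (ΔGWT − ΔGM1) − (ΔGM2 − ΔGDM), with errors propagated by standard methods.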

[2] = test system: Tiam1 PDZ L911M/K912E; experiment: as above
Method in brief: as §1

[3] = target: T1, Tiam2 PDZ domain (Mus musculus, UniProt Q6ZPF3); experiment: Equilibrium fluorescence anisotropy binding of dansylated peptides
T1 sequence (Q6ZPF3 908-997 limits assumed): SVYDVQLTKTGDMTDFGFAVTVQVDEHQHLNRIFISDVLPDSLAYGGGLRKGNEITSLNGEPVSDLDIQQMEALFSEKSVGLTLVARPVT
Method in brief: (§2)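 Purified PDZ domains were titrated from a 1.5 mM stock into 1 μM N-terminally dansylated peptide at 25 °C in a stirred cuvette. Proteins were expressed in E. coli BL21(DE3), purified by Ni-chelate and size-exclusion chromatography, and His6-tag cleaved by TEV; Tiam2 is mouse residues 809–994; mutants made by site-directed mutagenesis. Anisotropy ex 340/em 550 nm, buffer-blank corrected. Kd from hyperbolic fit, mean of ≥3 independent runs; ΔG = RT ln Kd (298.15 K).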

[4] = target: Tiam1 PDZ L911M (Homo sapiens, UniProt Q13009, L911M); experiment: Fluorescence anisotropy binding, Tiam1 PDZ mutant
Method in brief: as §2

[5] = target: Tiam1 PDZ K912E (Homo sapiens, UniProt Q13009, K912E); experiment: Fluorescence anisotropy binding, Tiam1 PDZ mutant
Method in brief: as §2

[6] = target: Tiam1 PDZ L915F/L920V (Mus musculus, UniProt Q60610, L915F/L920V, species not given); experiment: Fluorescence anisotropy binding and double-mutant cycle, Tiam1 PDZ mutant; conditions: Tiam1 PDZ L915F/L920V
Method in brief: as §1

[7] = test system: Tiam1 PDZ L915F/L920V; experiment: as above
Method in brief: as §1

[8] = target: Tiam1 PDZ domain (wild-type) (Homo sapiens, UniProt Q13009); experiment: Equilibrium fluorescence anisotropy binding of dansylated peptides
Method in brief: as §2

[9] = target: Tiam1 PDZ L915F (Homo sapiens, UniProt Q13009, L915F); experiment: Fluorescence anisotropy binding, Tiam1 PDZ mutant
Method in brief: as §2

[10] = target: Tiam1 PDZ L920V (Homo sapiens, UniProt Q13009, L920V); experiment: Fluorescence anisotropy binding, Tiam1 PDZ mutant
Method in brief: as §2

[11] = target: Tiam1 PDZ QM (L911M/K912E/L915F/L920V) (Homo sapiens, UniProt Q13009, K912E/L911M/L915F/L920V); experiment: Fluorescence anisotropy binding, Tiam1 PDZ quadruple mutant
Method in brief: as §2

[12] = test system: Tiam1 PDZ QM (L911M/K912E/L915F/L920V); experiment: as above
Method in brief: as §2

[13] = target: T2, Caspr4 (Homo sapiens); experiment: fluorescence anisotropy
T2 chain: ENQKEYFF

[14] = target: T3, Tiam1 peptide 2; experiment: fluorescence anisotropy
T3 chain: YAAEKYWA

[15] = target: T4, Tiam1 peptide 3; experiment: fluorescence anisotropy
T4 chain: YAAKAFRF

[16] = target: T5, Syndecan1 (Homo sapiens); experiment: fluorescence anisotropy
T5 chain: TKQEEFYA

Tiam1 PDZ L920V, sequence (Q13009 841-930 L920V limits assumed): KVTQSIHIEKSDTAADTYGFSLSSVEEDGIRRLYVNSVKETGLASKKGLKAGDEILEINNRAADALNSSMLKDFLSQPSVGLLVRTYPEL
Tiam1 PDZ L915F, sequence (Q13009 841-930 L915F limits assumed): as the sequence (Q13009 841-930 L920V limits assumed) above, with L75F, V80L counted along it
Tiam1 PDZ L911M, sequence (Q13009 841-930 L911M limits assumed): as the sequence (Q13009 841-930 L920V limits assumed) above, with L71M, V80L counted along it
Tiam1 PDZ K912E, sequence (Q13009 841-930 K912E limits assumed): as the sequence (Q13009 841-930 L920V limits assumed) above, with K72E, V80L counted along it
Tiam1 PDZ domain (wild-type), sequence (Q13009 841-930 limits assumed): as the sequence (Q13009 841-930 L920V limits assumed) above, with V80L counted along it
Tiam1 PDZ L911M/K912E (Mus musculus, UniProt Q60610, L911M/K912E, species not given), sequence (Q60610 2-1591 L911M/K912E): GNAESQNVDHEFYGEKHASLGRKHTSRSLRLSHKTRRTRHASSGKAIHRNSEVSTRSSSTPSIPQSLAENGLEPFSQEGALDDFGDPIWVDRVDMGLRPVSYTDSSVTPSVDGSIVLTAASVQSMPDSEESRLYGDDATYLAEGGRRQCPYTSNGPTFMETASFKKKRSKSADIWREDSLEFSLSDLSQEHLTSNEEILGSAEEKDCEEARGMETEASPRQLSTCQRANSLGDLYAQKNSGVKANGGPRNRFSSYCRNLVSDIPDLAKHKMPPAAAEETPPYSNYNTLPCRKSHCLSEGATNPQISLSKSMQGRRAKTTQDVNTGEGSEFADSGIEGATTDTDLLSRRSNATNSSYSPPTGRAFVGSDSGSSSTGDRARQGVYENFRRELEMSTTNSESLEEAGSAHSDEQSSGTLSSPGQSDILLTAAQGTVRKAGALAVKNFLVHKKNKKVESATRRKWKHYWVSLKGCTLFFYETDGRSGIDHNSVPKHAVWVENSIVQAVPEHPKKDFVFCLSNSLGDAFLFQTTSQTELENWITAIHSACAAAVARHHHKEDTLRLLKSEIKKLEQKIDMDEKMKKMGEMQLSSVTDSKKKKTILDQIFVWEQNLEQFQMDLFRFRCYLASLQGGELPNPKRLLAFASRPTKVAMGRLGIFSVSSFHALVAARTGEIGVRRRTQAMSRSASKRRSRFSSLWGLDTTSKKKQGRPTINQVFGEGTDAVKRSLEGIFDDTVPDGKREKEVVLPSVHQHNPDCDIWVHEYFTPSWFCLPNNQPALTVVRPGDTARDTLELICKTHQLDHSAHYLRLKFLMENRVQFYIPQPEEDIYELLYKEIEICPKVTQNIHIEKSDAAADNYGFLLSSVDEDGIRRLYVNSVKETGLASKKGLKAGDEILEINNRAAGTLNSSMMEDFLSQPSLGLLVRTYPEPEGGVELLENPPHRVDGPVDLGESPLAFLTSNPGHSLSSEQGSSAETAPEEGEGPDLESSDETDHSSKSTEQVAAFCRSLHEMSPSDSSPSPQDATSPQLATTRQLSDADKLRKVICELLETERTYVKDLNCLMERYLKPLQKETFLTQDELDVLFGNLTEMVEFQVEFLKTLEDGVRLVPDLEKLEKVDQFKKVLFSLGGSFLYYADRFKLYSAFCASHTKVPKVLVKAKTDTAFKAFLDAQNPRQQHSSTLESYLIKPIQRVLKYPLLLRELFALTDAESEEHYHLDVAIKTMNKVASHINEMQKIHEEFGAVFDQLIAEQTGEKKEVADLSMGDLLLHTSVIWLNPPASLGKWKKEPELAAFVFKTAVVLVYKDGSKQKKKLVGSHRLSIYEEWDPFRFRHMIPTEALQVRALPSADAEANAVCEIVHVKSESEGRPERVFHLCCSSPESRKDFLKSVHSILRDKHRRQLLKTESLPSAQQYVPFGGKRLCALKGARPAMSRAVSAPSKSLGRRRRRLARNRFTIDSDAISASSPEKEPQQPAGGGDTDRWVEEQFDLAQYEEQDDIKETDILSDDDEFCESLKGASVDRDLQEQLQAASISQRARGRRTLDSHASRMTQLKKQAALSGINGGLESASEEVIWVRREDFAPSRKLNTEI
Tiam1 PDZ QM (L911M/K912E/L915F/L920V) (Homo sapiens, UniProt Q13009, K912E/L911M/L915F/L920V), sequence (Q13009 841-930 L911M/K912E/L915F/L920V limits assumed): as the sequence (Q13009 841-930 L920V limits assumed) above, with L71M, K72E, L75F counted along it
Tiam1 PDZ L915F/L920V (Mus musculus, UniProt Q60610, L915F/L920V, species not given), sequence (Q60610 2-1591 L915F/L920V): as the sequence (Q60610 2-1591 L911M/K912E) above, with M910L, E911K, L914F, L919V counted along it

`CN(C)c1cccc2c(S(=O)(=O)N[C@@H](CCC(=O)O)C(=O)N[C@@H](CC(N)=O)C(=O)N[C@@H](CCC(N)=O)C(=O)N[C@@H](CCCCN)C(=O)N[C@@H](CCC(=O)O)C(=O)N[C@@H](Cc3ccc(O)cc3)C(=O)N[C@@H](Cc3ccccc3)C(=O)N[C@@H](Cc3ccccc3)C(=O)O)cccc12` [Caspr4] (Dansyl-ENQKEYFF-OH) was tested, and the ΔGb [1] was -6.19 ± 0.02 kcal/mol, the Kd ([1]; fluorescence anisotropy, 25 °C) was 28.9 ± 0.9 µM and the “ΔΔΔGint (pair-wise coupling free energy)” value ([2]; double-mutant cycle L911/K912 (S-2 pocket)) was -0.25 ± 0.04 kcal/mol. It also gave a Σ singles ([2]; sum of ΔΔGb of single mutants L911M and K912E) of 0.49 ± 0.04 kcal/mol, a ΔΔGb ([2]; ΔGb(mutant) − ΔGb(wild-type), L911M/K912E) of 0.24 ± 0.02 kcal/mol and a Kd [3] of 3.4 ± 0.3 µM. The “fold lower Kd for Tiam2 PDZ than for Tiam1 PDZ” value ([3]; Tiam2 vs Tiam1 PDZ) was roughly 6 fold, the Kd [4] was 14 ± 0.3 µM and the ΔGb ([4]; Tiam1 PDZ L911M) was -6.61 ± 0.01 kcal/mol. The ΔΔGb ([4]; ΔGb(mutant) − ΔGb(wild-type), L911M) was -0.18 ± 0.02 kcal/mol, the Kd [5] was 58.6 ± 4.1 µM and the ΔGb ([5]; Tiam1 PDZ K912E) was -5.77 ± 0.04 kcal/mol. For the same molecule, the ΔΔGb ([5]; ΔGb(mutant) − ΔGb(wild-type), K912E) was 0.67 ± 0.04 kcal/mol, the ΔGb [6] was -5.61 ± 0.04 kcal/mol and the Kd ([6]; fluorescence anisotropy, 25 °C) was 76.5 ± 3.4 µM. The “ΔΔΔGint (pair-wise coupling free energy)” value ([7]; double-mutant cycle L915/L920 (S0 pocket)) was 0.38 ± 0.10 kcal/mol, the Σ singles ([7]; sum of ΔΔGb of single mutants L915F and L920V) was 0.36 ± 0.06 kcal/mol and the ΔGb ([8]; wild-type Tiam1 PDZ, ΔG = RT ln(Kd), T 298.15 K) was -6.43 ± 0.01 kcal/mol. It also gave a Kd [9] of 61 ± 4 µM, a ΔGb ([9]; Tiam1 PDZ L915F) of -5.74 ± 0.04 kcal/mol and a ΔΔGb ([9]; ΔGb(mutant) − ΔGb(wild-type), L915F) of 0.69 ± 0.04 kcal/mol. The Kd [10] was 10.8 ± 0.6 µM, the “fold decrease in Kd vs wild-type Tiam1 PDZ” value ([10]; L920V) was roughly 2 fold and the ΔGb ([10]; Tiam1 PDZ L920V) was -6.77 ± 0.03 kcal/mol. For the same molecule, the ΔΔGb ([10]; ΔGb(mutant) − ΔGb(wild-type), L920V) was -0.33 ± 0.04 kcal/mol, the Kd [11] was 18.3 ± 0.3 µM and the ΔGb ([11]; Tiam1 PDZ QM) was -6.46 ± 0.01 kcal/mol. The “fold higher Kd than Tiam2 PDZ domain” value ([12]; QM vs Tiam2 PDZ) was 5 fold and the ΔΔGb ([12]; ΔGb(mutant) − ΔGb(wild-type), QM) was -0.02 ± 0.02 kcal/mol.

`C[C@H](NC(=O)[C@H](C)NC(=O)[C@H](Cc1ccc(O)cc1)NS(=O)(=O)c1cccc2c(N(C)C)cccc12)C(=O)N[C@@H](CCCCN)C(=O)N[C@@H](C)C(=O)N[C@@H](Cc1ccccc1)C(=O)N[C@@H](CCCNC(=N)N)C(=O)N[C@@H](Cc1ccccc1)C(=O)O` [Tiam1 peptide 3 (Group II)] (Dansyl-YAAKAFRF-OH) showed a Kd [3] of 7.7 ± 1.3 µM and a Kd [8] of 200 ± 50 µM.

`CC(C)[C@H](NC(=O)[C@H](Cc1ccc(O)cc1)NC(=O)[C@@H](NC(=O)[C@H](CCCNC(=N)N)NC(=O)[C@H](CCCCN)NC(=O)[C@H](C)NC(=O)[C@H](C)NC(=O)[C@H](Cc1ccc(O)cc1)NS(=O)(=O)c1cccc2c(N(C)C)cccc12)[C@@H](C)O)C(=O)O` [Tiam2 peptide 1 (Group I)] (Dansyl-YAAKRTYV-OH) was tested, and the Kd [3] was 77.6 ± 2.4 µM and the Kd [8] was greater than 250 µM.

In the case of `CC[C@H](C)[C@H](NC(=O)[C@H](CC(C)C)NC(=O)[C@H](C)NC(=O)[C@H](C)NC(=O)[C@H](Cc1ccc(O)cc1)NS(=O)(=O)c1cccc2c(N(C)C)cccc12)C(=O)N[C@@H](Cc1c[nH]cn1)C(=O)N[C@@H](CCCCN)C(=O)N[C@@H](Cc1ccccc1)C(=O)O` [Tiam2 peptide 3 (Group II)] (Dansyl-YAALIHKF-OH), the Kd [3] is reported as 28.7 ± 4.9 µM and the Kd [8] is reported as greater than 250 µM.

B1: Tiam1 PDZ (protein)
chain: VTQSIHIEKSDTAADTYGFSLSSVEEDGIRRLYVNSVKETGLASKKGLKAGDEILEINNRAADALNSSML
In the case of B1, the Kd [13] is reported as 19 µM, the Kd [14] is reported as 90.3 µM and the Kd [15] is reported as 200 µM.

B2: Tiam1 PDZ (protein)
chain: B1 chain with L70M
B2 was tested, and the Kd [13] was 14 µM and the Kd [16] was 34.7 µM.
